Measured values from ChEMBL document CHEMBL4257536, “Pharmacophore-based tailoring of biphenyl amide derivatives as selective 5-hydroxytryptamine 2B receptor antagonists” (Medchemcomm, 2018).

How the values were obtained:
[1] = target: T1, 5-hydroxytryptamine receptor 2C (Homo sapiens, UniProt P28335); test: Displacement of [3H]LSD from human 5HT2C receptor expressed in HEKT cell membranes after 1.5 hrs by liquid scintillation counting method
T1 sequence (P28335 whole entry): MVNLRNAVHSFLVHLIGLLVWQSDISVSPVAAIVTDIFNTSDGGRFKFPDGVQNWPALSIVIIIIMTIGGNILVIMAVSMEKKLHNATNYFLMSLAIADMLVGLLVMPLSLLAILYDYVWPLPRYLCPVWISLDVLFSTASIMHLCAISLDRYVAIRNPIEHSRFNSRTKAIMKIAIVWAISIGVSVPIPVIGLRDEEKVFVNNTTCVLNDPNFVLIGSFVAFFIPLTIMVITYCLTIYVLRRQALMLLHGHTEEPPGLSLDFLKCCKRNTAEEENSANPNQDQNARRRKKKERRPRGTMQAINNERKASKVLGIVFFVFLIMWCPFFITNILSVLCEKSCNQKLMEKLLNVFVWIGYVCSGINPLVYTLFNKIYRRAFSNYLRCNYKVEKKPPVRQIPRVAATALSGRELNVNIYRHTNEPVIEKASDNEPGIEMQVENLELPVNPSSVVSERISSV

[2] = target: T2, 5-hydroxytryptamine receptor 2B (Homo sapiens, UniProt P41595); test: Ratio of IC50 for antagonist activity at recombinant human 5-HT2B receptor in presence of human serum albumin to IC50 for antagonist activity at recombinant human 5-HT2B receptor in absence of human serum albumin
Summary of the method: (§1)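 IC50 was measured in the CHO-K1/5-HT2B calcium-flux assay twice, once in buffer alone and once with 4% HSA added. The ratio compares the IC50 with HSA to the IC50 without it. Run in triplicate.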

[3] = target: T2, 5-hydroxytryptamine receptor 2B; test: Displacement of [3H]LSD from human 5HT2B receptor expressed in HEK cells membranes after 1.5 hrs by liquid scintillation counting method; assay type: cell membranes
[4] = organism: Homo sapiens; test: Selectivity ratio of Ki for human 5HT1B receptor to Ki for human 5HT2B receptor
Summary of the method: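 Ki values from radioligand displacement run in triplicate, using [3H]GR127543 for 5-HT1B and [3H]LSD for 5-HT2B. The ratio compares the 5-HT1B Ki to the 5-HT2B Ki.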

[5] = target: 5-hydroxytryptamine receptor 2A (Homo sapiens, UniProt P28223); test: Displacement of [3H]ketanserin from human 5HT2A receptor expressed in HEKT cell membranes after 1.5 hrs by liquid scintillation counting method; assay type: cell-based
[6] = target: 5-hydroxytryptamine receptor 1B (Homo sapiens, UniProt P28222); test: Displacement of [3H]GR127543 from human 5HT1B receptor expressed in HEK cell membranes after 1.5 hrs by liquid scintillation counting method
Summary of the method: (§2)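 Ki determination by radioligand displacement in triplicate. Reference radioligands: [3H]5-HT for 5-HT1E, [3H]8-OH-DPAT for 5-HT1A, [3H]GR127543 for 5-HT1B, [3H]LY278584 for 5-HT3.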

[7] = target: T3, 5-hydroxytryptamine receptor 1A (Homo sapiens, UniProt P08908); test: Displacement of [3H]8-OH-DPAT from human 5HT1A receptor expressed in CHO cell membranes after 1.5 hrs by liquid scintillation counting method; summary of the method: as §2
T3 sequence (P08908 whole entry): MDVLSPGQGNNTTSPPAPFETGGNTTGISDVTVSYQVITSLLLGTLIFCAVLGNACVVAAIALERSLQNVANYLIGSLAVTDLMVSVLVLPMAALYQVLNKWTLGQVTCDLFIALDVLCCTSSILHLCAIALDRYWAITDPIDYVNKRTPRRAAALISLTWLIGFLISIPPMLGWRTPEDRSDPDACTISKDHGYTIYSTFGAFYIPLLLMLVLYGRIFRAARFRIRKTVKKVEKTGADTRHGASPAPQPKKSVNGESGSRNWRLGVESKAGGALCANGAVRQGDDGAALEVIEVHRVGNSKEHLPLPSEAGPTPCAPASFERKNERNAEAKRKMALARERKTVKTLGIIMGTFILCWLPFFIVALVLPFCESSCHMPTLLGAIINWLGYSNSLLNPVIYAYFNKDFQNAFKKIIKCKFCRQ

[8] = target: 5-hydroxytryptamine receptor 1E (Homo sapiens, UniProt P28566); test: Displacement of [3H]5-HT from human 5HT1E receptor expressed in HEKT cell membranes after 1.5 hrs by liquid scintillation counting method; summary of the method: as §2
[9] = target: T4, 5-hydroxytryptamine receptor 3A (Homo sapiens, UniProt P46098); test: Displacement of [3H]LY278584 from human 5HT3 receptor expressed in HEKT cell membranes after 1.5 hrs by liquid scintillation counting method
T4 sequence (P46098 whole entry): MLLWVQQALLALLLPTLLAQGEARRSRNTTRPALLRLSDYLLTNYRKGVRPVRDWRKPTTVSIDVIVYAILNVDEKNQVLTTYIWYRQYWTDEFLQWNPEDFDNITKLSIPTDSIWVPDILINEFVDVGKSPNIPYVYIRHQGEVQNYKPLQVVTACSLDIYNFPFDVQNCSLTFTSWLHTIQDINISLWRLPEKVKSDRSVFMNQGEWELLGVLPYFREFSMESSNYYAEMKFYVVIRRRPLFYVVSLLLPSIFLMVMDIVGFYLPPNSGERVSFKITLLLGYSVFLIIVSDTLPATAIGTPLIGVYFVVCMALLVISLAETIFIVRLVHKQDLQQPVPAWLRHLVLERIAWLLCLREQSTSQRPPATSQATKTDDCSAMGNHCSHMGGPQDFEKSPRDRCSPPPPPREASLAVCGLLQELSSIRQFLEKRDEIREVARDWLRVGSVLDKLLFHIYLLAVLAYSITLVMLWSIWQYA

[10] = Half life in rat liver microsomes; assay type: ADME, microsome
[11] = target: T2, 5-hydroxytryptamine receptor 2B; test: (§3) Antagonist activity at recombinant human 5-HT2B receptor expressed in CHOK1 cells assessed as inhibition of serotonin-induced calcium flux preincubated for 60 mins at 37 degC followed by incubation at room temperature for 15 mins and subsequent addition of serotonin and measured for 100 secs in presence of human serum albumin by fluorescence assay; assay type: functional, cell-based; summary of the method: as §1
[12] = tested on: HepG2; test: Cytotoxicity against human HepG2 cells by MTT assay; assay type: cell-based
[13] = Half life of compound in fasted state simulated gastric fluid at pH 1.6; assay type: ADME
[14] = target: T2, 5-hydroxytryptamine receptor 2B; test: as §3, with “secs” for “secs in presence of human serum albumin”; assay type: functional, cell-based
Summary of the method: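 5-HT2B antagonist IC50 came from a dose-response curve in a calcium-flux assay in the CHO-K1/5-HT2B cell line. Run in triplicate.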

[15] = Apparent permeability across basolateral side to apical side in human Caco2 cells; assay type: ADME, cell-based; conditions: Caco-2
[16] = Apparent permeability across apical side to basolateral side in human Caco2 cells; assay type: ADME, cell-based; conditions: Caco-2
[17] = Metabolic stability in human plasma assessed as compound remaining measured after 120 mins; assay type: ADME, cell-free; conditions: read-out: Stability
[18] = Half life of compound in fasted state simulated intestinal fluid at pH 6.5; assay type: ADME
[19] = target: T2, 5-hydroxytryptamine receptor 2B; test: as §3, with “flux at 1 to 10 uM” for “flux”, “secs” for “secs in presence of human serum albumin”, “assay relative to control” for “assay”; assay type: functional, cell-based
Summary of the method: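 Calcium-flux functional assay in CHO-K1 cells stably expressing 5-HT2B. Compounds were screened at 10 μM and 1 μM, and the value is % inhibition of 5-HT2B activity. Run in triplicate.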

Chain of 5-hydroxytryptamine receptor 1B (P28222 whole entry): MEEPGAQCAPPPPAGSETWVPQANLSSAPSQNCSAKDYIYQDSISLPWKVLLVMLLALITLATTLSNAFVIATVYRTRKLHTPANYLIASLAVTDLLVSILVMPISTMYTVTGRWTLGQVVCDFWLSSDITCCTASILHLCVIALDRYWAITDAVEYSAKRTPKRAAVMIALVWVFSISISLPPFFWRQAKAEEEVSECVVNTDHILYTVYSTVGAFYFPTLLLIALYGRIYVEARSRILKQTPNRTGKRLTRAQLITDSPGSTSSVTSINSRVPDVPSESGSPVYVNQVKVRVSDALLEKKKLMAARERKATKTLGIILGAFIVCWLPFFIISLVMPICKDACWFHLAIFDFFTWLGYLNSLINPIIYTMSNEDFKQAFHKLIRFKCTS
Chain of 5-hydroxytryptamine receptor 1E (P28566 whole entry): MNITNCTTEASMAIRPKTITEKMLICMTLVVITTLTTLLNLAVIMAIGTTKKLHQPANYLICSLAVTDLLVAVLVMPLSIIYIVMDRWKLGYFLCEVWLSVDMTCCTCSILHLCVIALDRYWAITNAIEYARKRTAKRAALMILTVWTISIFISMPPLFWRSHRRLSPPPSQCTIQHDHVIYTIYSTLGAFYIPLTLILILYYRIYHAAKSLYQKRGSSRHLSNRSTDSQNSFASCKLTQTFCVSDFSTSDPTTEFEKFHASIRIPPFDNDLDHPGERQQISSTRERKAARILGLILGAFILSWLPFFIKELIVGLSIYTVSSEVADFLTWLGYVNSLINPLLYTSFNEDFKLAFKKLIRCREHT
T2 sequence (P41595 whole entry): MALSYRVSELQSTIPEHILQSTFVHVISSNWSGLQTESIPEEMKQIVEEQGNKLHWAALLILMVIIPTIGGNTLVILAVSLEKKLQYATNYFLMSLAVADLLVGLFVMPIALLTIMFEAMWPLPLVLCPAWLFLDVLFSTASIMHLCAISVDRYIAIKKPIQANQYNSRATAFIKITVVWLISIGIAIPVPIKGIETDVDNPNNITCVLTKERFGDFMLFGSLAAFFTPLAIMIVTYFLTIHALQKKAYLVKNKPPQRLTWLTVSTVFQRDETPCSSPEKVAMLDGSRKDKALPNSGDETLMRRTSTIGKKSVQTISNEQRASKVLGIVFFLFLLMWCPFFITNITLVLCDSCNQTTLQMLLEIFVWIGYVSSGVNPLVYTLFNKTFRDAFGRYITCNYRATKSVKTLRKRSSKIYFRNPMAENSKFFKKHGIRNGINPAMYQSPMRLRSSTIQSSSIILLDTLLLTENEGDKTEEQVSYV
Chain of 5-hydroxytryptamine receptor 2A (P28223 whole entry): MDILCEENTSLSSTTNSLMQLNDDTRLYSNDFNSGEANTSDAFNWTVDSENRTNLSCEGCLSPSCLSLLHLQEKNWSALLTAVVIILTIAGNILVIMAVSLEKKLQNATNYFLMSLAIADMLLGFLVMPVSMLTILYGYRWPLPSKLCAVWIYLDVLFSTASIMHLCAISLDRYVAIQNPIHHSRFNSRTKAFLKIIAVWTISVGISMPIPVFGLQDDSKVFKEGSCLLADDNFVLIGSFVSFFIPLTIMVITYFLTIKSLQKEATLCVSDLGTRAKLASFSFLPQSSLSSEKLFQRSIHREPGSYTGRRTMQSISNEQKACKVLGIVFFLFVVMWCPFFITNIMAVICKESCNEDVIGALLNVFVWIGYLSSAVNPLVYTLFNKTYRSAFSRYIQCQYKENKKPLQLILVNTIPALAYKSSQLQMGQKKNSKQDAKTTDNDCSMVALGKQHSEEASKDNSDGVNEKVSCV

Row | SMILES | Ki [1] [µM] | Ratio IC50 [2] | Ki [3] [µM] | Ki [5] [µM] | Ki [6] [µM] | Ki [7] [µM] | Ki [8] [µM] | Ki [9] [µM] | further results
1 | Cc1nc2sccn2c(=O)c1CCN1CCC(=C(c2ccc(F)cc2)c2ccc(F)cc2)CC1 [RITANSERIN] | 0.0019 |  |  |  |  |  |  |  | 
2 | O=C(c1ccc(-c2ccccc2)cc1)N1CCC(c2nc3ccccc3[nH]2)CC1 |  | 500 |  |  |  |  |  |  | 
3 | CC(C)c1cc(-c2ccc(F)c3ccccc23)nc(N)n1 |  | 27 |  |  |  |  |  |  | 
4 | O=C(NCc1ccccc1)C1CCN(C(=O)c2ccc(-c3ccccc3)cc2)CC1 | 0.986 |  | 0.569 | 6.79 | 8.59 | 9.39 | > 10 | > 10 | Ratio Ki [4]: 15
5 | Cc1cc2c(cc1Cl)N(C(=O)Nc1ccnc3ccccc13)CC2 |  | 50 |  |  |  |  |  |  | 
6 | O=C(NCCc1c[nH]c2ccccc12)C1CCN(C(=O)c2ccccc2)CC1 | 0.749 |  | 0.0793 | 5.69 | 7.6 | 5.4 | > 10 | > 10 | 
7 | O=C(NCCc1c[nH]c2ccccc12)C1CCN(C(=O)c2ccc(-c3ccccc3)cc2)CC1 | 0.473 |  | 0.0045 | 2.46 | 3.41 | 0.603 | > 10 | > 10 | half-life [10]: 2.98 h; IC50 [11]: 0.0187 µM; IC50 [12]: > 50 µM; half-life [13]: 4.32 h; IC50 [14]: 0.0141 µM; Papp B→A [15]: 32.8 ×10⁻⁶ cm/s; Papp A→B [16]: 16.3 ×10⁻⁶ cm/s; remaining at 2 h [17]: 97.4%; half-life [18]: > 8.33 h; inhibition [19]: > 95%
